Results as given in ChEMBL document CHEMBL4043246, “Discovery of novel [1,2,4]triazolo[4,3-a]quinoxaline aminophenyl derivatives as BET inhibitors for cancer treatment” (Bioorg Med Chem Lett, 2017).
Each block holds one compound with its values, some of them ahead of it.

What was measured:
[1] = molecular target: Bromodomain-containing protein 4 (Homo sapiens, UniProt O60885); experiment: Inhibition of BRD4 BD1-BD2 (unknown origin) using tetraacetylated histone peptide as substrate after 2 hrs by alphascreen assay
[2] = Antiproliferative activity against human TY82 cells; format: functional, cell-based
THP-1 = experiment: Antiproliferative activity against human THP1 cells; format: functional, cell-based
[3] = Stability in mouse liver microsomes assessed as parent compound remaining after 30 mins; format: ADME, microsome; conditions: read-out: Stability
Method in brief: (§1)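 Incubated in vitro with mouse, rat or human liver microsomes for 30 minutes. Result expressed as percent of parent compound remaining.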

[4] = Stability in rat liver microsomes assessed as parent compound remaining after 30 mins; format: ADME, microsome; conditions: read-out: Stability; method in brief: as §1
[5] = Stability in human liver microsomes assessed as parent compound remaining after 30 mins; format: ADME, microsome; conditions: read-out: Stability; method in brief: as §1
[6] = Half life in rat at 2 mg/kg, iv; format: ADME, organism-based; conditions: in vivo
Method in brief: (§2)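 Rat pharmacokinetics with single intravenous (2 mg/kg) or oral (5 or 20 mg/kg) dosing. Terminal half-life is reported in hours.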

[7] = AUCt in rat at 2 mg/kg, iv; format: ADME, organism-based; conditions: in vivo
Method in brief: (§3)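 Rat pharmacokinetics with single dosing, either intravenous at 2 mg/kg or oral at 5 or 20 mg/kg. AUC is reported both to the last time point (AUCt) and extrapolated to infinity, in ug.hr/mL.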

[8] = AUCinfinity in rat at 2 mg/kg, iv; format: ADME, organism-based; parameters: dose 2 mg/kg, time infinity, route intravenous; conditions: in vivo; method in brief: as §3
[9] = Clearance in rat at 2 mg/kg, iv; format: ADME, organism-based; conditions: in vivo
[10] = Volume of distribution at steady state in rat at 2 mg/kg, iv; format: ADME, organism-based; conditions: in vivo, read-out: Vdss
Method in brief: (§4)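 Rat pharmacokinetics after a single intravenous dose of 2 mg/kg or oral doses of 5 mg/kg and 20 mg/kg. Reported parameters are Tmax, Cmax, T1/2, AUCt, AUC∞, CL, Vss and F(%). CL, Vss and F come from the intravenous/oral 2 and 5 mg/kg arms.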

Rattus norvegicus [11] = experiment: Tmax in rat at 5 mg/kg, po; format: ADME, organism-based; conditions: in vivo; method in brief: as §4
Rattus norvegicus [12] = experiment: Cmax in rat at 5 mg/kg, po; format: ADME, organism-based; parameters: dose 5 mg/kg, route oral; conditions: in vivo
Method in brief: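 Peak plasma level after single oral dosing in rat at 5 or 20 mg/kg. Cmax is given in mg/mL as printed, with Tmax in hours.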

Rattus norvegicus [13] = experiment: Half life in rat at 5 mg/kg, po; format: ADME, organism-based; conditions: in vivo; method in brief: as §2
[14] = AUCt in rat at 5 mg/kg, po; format: ADME, organism-based; conditions: in vivo; method in brief: as §3
Rattus norvegicus [15] = experiment: AUCinfinity in rat at 5 mg/kg, po; format: ADME, organism-based; parameters: dose 5 mg/kg, time infinity, route oral; conditions: in vivo; method in brief: as §3
[16] = Oral bioavailability in rat at 5 mg/kg; format: ADME, organism-based; conditions: in vivo; method in brief: as §4

Compound: Cc1nnc2c(Nc3cccc(CNC(=O)c4ccccc4)c3)nc3ccccc3n12
- IC50 [1]: 0.64 µM
- IC50 [2]: 8.6 µM

Compound: CC(C)(C)OC(=O)NCc1cccc(Nc2nc3ccccc3n3c(-c4ccccc4)nnc23)c1
- IC50 [1]: > 10 µM

Compound: CC(C)(C)OC(=O)NCc1cccc(Nc2nc3ccccc3n3cnnc23)c1
- IC50 [1]: > 10 µM

Compound: CCNC(=O)C[C@@H]1N=C(c2ccc(Cl)cc2)c2cc(OC)ccc2-n2c(C)nnc21 [MOLIBRESIB]
- IC50 [2]: 0.39 µM
- IC50 (THP-1): 0.29 µM

Compound: Cc1nnc2c(Nc3cccc(CNC(=O)OC(C)(C)C)c3)nccn12
- IC50 [1]: 1.5 µM
- IC50 [2]: > 10 µM

Compound: Cc1nnc2c(Nc3cccc(CN)c3)nc3ccccc3n12
- IC50 [1]: 0.35 µM
- IC50 [2]: > 10 µM

Compound: Cc1sc2c(c1C)C(c1ccc(Cl)cc1)=N[C@@H](CC(=O)Nc1ccc(O)cc1)c1nnc(C)n1-2 [BIRABRESIB]
- IC50 [2]: 0.067 µM
- IC50 (THP-1): 0.033 µM

Compound: CCC(=O)NCc1cccc(Nc2nc3ccccc3n3c(C)nnc23)c1
- IC50 [1]: 0.2 µM
- IC50 [2]: 7.6 µM

Further lines, with some results ahead:

- IC50 [1]: 0.16 µM
- IC50 (THP-1): > 10 µM
Compound: CCOC(=O)NCc1cccc(Nc2nc3ccccc3n3c(C)nnc23)c1
- IC50 [2]: > 10 µM

- IC50 [1]: 6.4 µM
Compound: Cc1nnc2c(Nc3ccc(NC(=O)OC(C)(C)C)cc3)nc3ccccc3n12
- IC50 [2]: > 10 µM

- IC50 [1]: 0.12 µM
Compound: Cc1nnc2c(Nc3cccc(NC(=O)OC(C)(C)C)c3)nc3ccccc3n12
- IC50 [2]: > 10 µM

- IC50 [1]: 2.7 µM
Compound: Cc1nnc2c(Nc3ccc(CNC(=O)OC(C)(C)C)cc3)nc3ccccc3n12
- IC50 [2]: > 10 µM

- IC50 [1]: > 10 µM
Compound: CCc1nnc2c(Nc3cccc(CNC(=O)OC(C)(C)C)c3)nc3ccccc3n12

- IC50 [1]: 0.017 to 0.068 µM
- IC50 (THP-1): 3.4 µM
- remaining at 0.5 h [3]: 0.12%
- remaining at 0.5 h [4]: 0.19%
- remaining at 0.5 h [5]: 27%
- half-life [6]: 0.72 h
- AUC(0-t) [7]: 4.02 µg·h/mL
- AUC(0-inf) [8]: 4.02 µg·h/mL
- clearance [9]: 0.5 L/h/kg
- Vd [10]: 0.46 L/kg
- Tmax (Rattus norvegicus [11]): 3.42 h
- Cmax (Rattus norvegicus [12]): 0.34 µg/mL
- t1/2 (Rattus norvegicus [13]): 3.69 h
- AUC(0-t) [14]: 2.11 µg·h/mL
- AUC (Rattus norvegicus [15]): 2.39 µg·h/mL
- bioavailability [16]: 20.9%
Compound: Cc1nnc2c(Nc3cccc(CNC(=O)OC(C)(C)C)c3)nc3ccccc3n12
- IC50 [2]: 2.5 to 7.1 µM

- IC50 [1]: > 10 µM
Compound: CC(C)(C)OC(=O)NCc1cccc(Nc2nc3ccccc3n3c(C(F)(F)F)nnc23)c1

- IC50 [1]: 0.53 µM
Compound: CC(=O)NCc1cccc(Nc2nc3ccccc3n3c(C)nnc23)c1
- IC50 [2]: > 10 µM

- IC50 [1]: 0.097 µM
Compound: Cc1nnc2c(Nc3cccc(CNC(=O)C(C)(C)C)c3)nc3ccccc3n12
- IC50 [2]: > 10 µM
